RORA act: activators of human nuclear receptor RORA. P35398. CHO-K1 Gal4-RORA LBD luciferase reporter, luminescence; percent increase over mock-subtracted basal signal. activation, % at 10 µM. actives 1.5% (n = 65,000);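 active = activation above the mean of all tested compounds plus 3 SD, cut at about 49% in these data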;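 also: 0% = DMSO-treated RORA cells and 100% = added signal equal to DMSO minus mock-transfected cells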
S1P3 ag: S1P3 (human) receptor agonism; S1P3 NFAT-BLA reporter cells, FRET ratio; relative to 1 µM S1P, basal subtracted; activation, % at 4.5 µM; Q99500; actives 0.1% (n = 60,000);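 active = activation above the screen-wide mean plus 3 SD, cut at about 4.5% in these data, passing the limit was not always enough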
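Assay system: stable CHO line with human S1P3, Gα16, NFAT-BLA reporter; Detection: FRET β-lactamase substrate fluorescence, excitation 405 nm, 460/535 nm emission ratio, background-subtracted; Read-out: percent activation versus median 1 µM S1P response, basal-subtracted, per plate; Incubation: cells plated overnight, compound 4 h 37 °C, substrate 2 h RT.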
M1 antagonist: blocks the rat M1 muscarinic receptor response to acetylcholine | actives 3.4% (n = 64,000) | CHO-M1 cells, Fluo-4 calcium, ACh EC80 antagonist mode; stronger effect = lower value | B-score at 10 µM | P08482;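 active = calcium fluorescence response, raw or row-and-column corrected B-score, differing from the plate sample mean either way at a set confidence level, mostly lower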
Target sequence (P08482 whole entry, looked up): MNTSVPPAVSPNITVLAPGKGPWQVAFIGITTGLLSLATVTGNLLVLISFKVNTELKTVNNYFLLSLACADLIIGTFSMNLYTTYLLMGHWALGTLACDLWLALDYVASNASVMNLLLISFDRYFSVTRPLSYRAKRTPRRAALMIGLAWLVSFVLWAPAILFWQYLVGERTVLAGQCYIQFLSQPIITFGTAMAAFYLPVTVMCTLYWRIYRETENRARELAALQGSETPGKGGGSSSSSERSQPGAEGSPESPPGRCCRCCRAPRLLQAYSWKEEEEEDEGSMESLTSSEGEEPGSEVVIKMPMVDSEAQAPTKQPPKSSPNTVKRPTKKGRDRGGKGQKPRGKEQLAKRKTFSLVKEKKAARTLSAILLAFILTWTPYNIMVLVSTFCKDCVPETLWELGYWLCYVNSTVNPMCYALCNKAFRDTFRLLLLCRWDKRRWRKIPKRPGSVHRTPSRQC
M1 ag: M1 muscarinic receptor agonism; CHO-M1 cells, Fluo-4 calcium fluorescence, agonist mode; stronger effect = higher value; B-score at 10 µM; actives 3% (n = 64,000); AID 626;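 active = fluorescence rise, raw or as B-score row- and column-corrected plate score, outside the 99.7% band of its plate's samples, either direction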
SF1 activator: activates the human nuclear receptor SF-1; CHO-K1 Gal4-SF-1 LBD luciferase reporter; % increase over DMSO SF-1-specific signal; activation, % at 10 µM; actives 1.9% (n = 65,000); AID 522;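 active = activation above the mean activation of all tested compounds plus 3 SD, cut at about 50% in these data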
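Assay system: CHO-K1 cells co-transfected with Gal4 DBD–human SF-1 LBD, 5xGal4 luciferase reporter; doses: 10 µM only; incubation: 20 h compound exposure at 37 °C after 1 h cell settling; signal: luciferase light emission; evaluation: percent activation versus DMSO; repeats: one test per compound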
S1P1 ag pot: activates or potentiates agonism at human S1P1 receptor | P21453 | S1P1 CRE-bla cells, forskolin, beta-lactamase FRET, potentiator mode; S1P1 agonist co-added at EC20, 2 nM; 100% = saturating reference agonist, 0% = basal | activation, % at 9.5 µM | actives 0.57% (n = 56,000);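 active = activation above a cutoff set at the mean activation of all tested compounds plus 3 SD, cut at about 54% in these data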;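 also: forskolin at 4 µM as EC80 and the EC20 agonist is SEW2871; 100% = SEW2871 at its EC100 plus forskolin at EC80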
* hit, by the source's call; · = no result given. Most compounds without a hit are left out; they make up all but 8.8% or so of the library.

SMILES	RORA act	S1P3 ag	M1 antagonist	M1 ag	SF1 activator	S1P1 ag pot
COc1cc(S(=O)(=O)N(C)C)ccc1F	-10.8	-0.5	-0.646	0.325	-13.7	1.6
COc1ccccc1-c1nnc(NC(C)=O)s1	78.5*	-1.5	0.113	0.268	13.7	5.1
Cc1cc(N2CCCC2)ccc1/C=N/n1cnnc1	·	·	0.122	0.251	·	·
COc1cccc(-c2nnc(SCC(=O)Nc3ccc4c(c3)OCCO4)n2Cc2ccco2)c1	-15.3	0.5	-0.121	5.82*	-11.2	-4.0
O=C1C2C3C=CC(C3)C2C(=O)N1c1ccc(-c2nc3ccccc3o2)cc1 (stereo not given)	72.8*	0.0	0.326	0.88	40.6	-28.4
O=C(CSc1nc2ccccc2o1)Nc1nc2ccccc2s1	2.9	0.7	-0.378	-1.67	50.2*	-8.8
CC1(C)Cc2nc3sc4c(SCC(=O)NCc5ccco5)ncnc4c3cc2CO1	27.8	-0.6	-0.761	0.712	81.0*	·
CCCN(C(=O)c1cccs1)c1nnc(-c2ccncc2)s1	-8.6	-0.9	0.386	0.481	37.5	100.7*
O=C(Cc1ccccc1)Nc1ccc(NC(=O)c2ccco2)nc1	17.1	-0.2	-1.99	-1.35	59.3*	-12.3
CC(C)C1C(C#N)=C(N)Oc2n[nH]c(-c3ccccc3)c21 (stereo not given)	-8.0	-0.4	1.27*	-0.152	-3.4	-3.8
Cn1c(SCc2ccc(F)cc2)nnc1-c1ccccn1	27.8	-0.2	0.216	-0.557	64.1*	-0.2
COc1ccc(CCn2c(-c3ccco3)nc3oc4ccccc4c(=O)c3c2=O)cc1	-17.5	-2.3	-0.628	0.108	-4.2	-4.7
Cc1ccc(-c2csc(N3CCC(NS(=O)(=O)c4ccc5c(c4)OCCO5)CC3)n2)cc1	-69.5	-1.0	-0.32	2.5	-53.2	106.8*
Cc1cc(-c2ccccc2)nc(N2CCC(C(=O)NC(C)C)CC2)n1	66.6*	-0.6	0.385	0.0925	96.8*	0.6
CCC(=O)Nc1nn(C)c2nc3c(C)cccc3cc12	-7.4	-0.7	1.13	0.636	5.8	-2.2
Cc1csc(SCCN2C(=O)c3ccccc3C2=O)n1	73.0*	-0.4	0.0766	-0.174	64.8*	1.8
O=C(Nc1ccccc1)N(Cc1ccc2c(c1)OCO2)Cc1nc2ccccc2c(=O)[nH]1	-3.5	0.5	-0.00293	0.526	14.0	-34.7
Cc1ccc2c(c1)-c1c(cnn1CC(=O)Nc1ccccc1N1CCN(C)CC1)CO2	1.2	-0.4	0.0936	-1.36	3.1	-11.9
N#Cc1c(NC(=O)c2ccc(Cn3cc(Br)cn3)o2)sc2c1CCCCCC2	1.2	-1.2	-0.113	0.167	17.0	18.4
C=CCN(CC=C)c1nc2ccccc2nc1C(C#N)C(=O)OC(C)C (stereo not given)	-26.0	-1.4	-0.911	0.212	-19.4	-15.5
COC(=O)c1ccc2c(=O)n(C3CCCCC3)c(SCC#N)nc2c1	2.8	3.1	1.08	-0.000768	-9.5	87.2*
CC(C)c1nc2sc3c(SCC(=O)NCc4ccco4)ncnc3c2c2c1CCC2	-5.7	·	-0.259	-0.0304	1.7	·
O=C(CCn1c(=O)oc2ccccc21)NCCCN1CCCC1=O	5.8	-0.4	-0.0853	-0.713	-4.3	-11.7
O=c1cc(O)c2c(=O)n3c4c(cccc4c2o1)CCC3	3.4	-1.4	0.0644	-0.471	-3.8	5.8
CCN1CCN(Cc2ccc(NC(=O)Nc3cccs3)cc2)CC1	42.8	0.7	-0.537	0.0912	22.4	-3.2
SMILES	RORA act	S1P3 ag	M1 antagonist	M1 ag	SF1 activator	S1P1 ag pot
CCSc1nnc(NC(=O)c2cnccn2)s1	43.3	-1.2	0.164	-0.253	24.8	4.4
c1ccc(OCCOc2ncnc3sccc23)cc1	38.8	0.9	-0.0505	0.00771	52.6*	9.2
CCC(C)N1CC23C=CC(O2)C(C(=O)OCc2ccccc2)C3C1=O (stereo not given)	-16.5	·	1.41	0.732	3.0	·
COCCNC(=O)c1ccccc1NC(=O)COc1ccccc1	-3.3	-0.9	2.09*	-1.08	-6.0	-16.8
COc1ccc(C(=O)CSc2nnc(CNc3nc(-c4ccccc4)cs3)n2C)cc1	34.9	-0.5	-0.0371	0.838	-9.6	-21.0
Cn1c(-c2ccc(Br)o2)nc2ccccc21	72.6*	-0.8	0.165	1.66	75.8*	-13.5
CCn1c(SCc2nc3cc(OC)c(OC)cc3c(=O)[nH]2)nnc1-c1ccncc1	-23.2	-0.1	1.08	-0.118	-17.1	-16.8
Oc1ccccc1Nc1nc(NCC2CCCO2)c2ccccc2n1 (stereo not given)	12.3	-0.3	-1.85	0.585	11.3	-15.9
O=C(Nc1ccc(-c2cn3ccsc3n2)cc1)C1COc2ccccc2O1 (stereo not given)	17.3	0.1	-0.229	-0.601	57.1*	-9.0
CCOC(=O)c1ccc(NC(=O)N2CCN(c3ccccn3)CC2)cc1	-16.2	-1.7	0.00173	0.817	12.3	-11.1
Cc1ccc(C(=O)N2CCN(c3ccc(Cl)cc3)CC2)cc1	-5.8	-0.7	0.573	-1.19	0.9	·
CC1CCc2nc(NC(=O)c3ccco3)sc2C1 (stereo not given)	-61.5	-1.0	-0.0162	0.481	-63.6	7.0
O=C(Nc1ccc(-c2nc3ccccc3o2)cc1)C1CCCO1 (stereo not given)	37.9	-1.1	-0.705	-0.999	10.8	32.6
COC(=O)c1c(NC(=O)c2c(C)noc2C)sc2c1CCCCCC2	-19.0	-0.8	-0.272	-0.428	4.5	15.6
O=C1CC(N2CCC(O)(c3ccc(Cl)cc3)CC2)C(=O)N1Cc1ccc(N2CCCC2=O)cc1 (stereo not given)	10.3	-0.4	-0.391	0.112	2.9	-0.8
c1ccc2[nH]c(SN3CCOCC3)nc2c1	0.3	-0.1	0.0404	-0.598	-10.0	-6.9
O=c1c2[nH]c3ccccc3c2ncn1C1CCCCC1	61.1*	0.0	0.318	-0.684	20.5	-1.4
O=C(Nc1nccs1)c1ccc(COc2ccc(F)cc2)o1	8.0	-0.2	-1.55	-0.00855	63.6*	4.4
c1ccc2nc3c(nc2c1)c1ccccc1n3CCN1CCOCC1	14.1	-0.1	-0.292	6.45*	91.3*	-40.3
CN1CCc2c(sc3c2C(=O)NC(c2ccco2)N3)C1 (stereo not given)	-2.5	-1.1	0.628	3.54	5.5	3.0

High-throughput results: PubChem, several laboratories
